Here are results for three compounds from article PMC11383987 (bioRxiv, 2024).

Substitutions are numbered along the chain they refer to.

The target of one assay is T1, PIN8 S266A (Arabidopsis thaliana, UniProt Q9LFP6, S266A).
T1 sequence (Q9LFP6 1-367 S266A): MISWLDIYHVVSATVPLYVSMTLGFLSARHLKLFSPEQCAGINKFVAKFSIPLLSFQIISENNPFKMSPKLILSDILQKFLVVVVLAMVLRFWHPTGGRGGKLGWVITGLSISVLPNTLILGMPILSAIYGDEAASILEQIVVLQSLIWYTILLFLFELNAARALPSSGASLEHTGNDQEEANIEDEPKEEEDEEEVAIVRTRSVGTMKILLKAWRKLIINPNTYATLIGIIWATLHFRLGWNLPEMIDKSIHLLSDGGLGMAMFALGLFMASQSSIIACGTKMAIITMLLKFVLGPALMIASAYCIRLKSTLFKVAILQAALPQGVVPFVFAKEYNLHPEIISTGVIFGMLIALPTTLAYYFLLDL
Briefly: SSM electrophysiology peak current response, PIN8 S266A proteoliposomes. The assay is classed as biochemical. As to conditions: for Imax: PIN8 S266A.

For assay [1], the target named is T2, PIN8 (Arabidopsis thaliana, UniProt Q9LFP6).
T2 sequence (Q9LFP6 1-367): T1 sequence (Q9LFP6 1-367 S266A) with A266S
As to conditions: read-out: KD of IAA binding by PIN8, previously described; cited from earlier work.

Another assay addresses T3, PIN8 Y150A (Arabidopsis thaliana, UniProt Q9LFP6, Y150A).
T3 sequence (Q9LFP6 1-367 Y150A): T1 sequence (Q9LFP6 1-367 S266A) with Y150A, A266S
Put plainly: SSM electrophysiology peak current response, PIN8 Y150A proteoliposomes. In kind it is biochemical. The following applies: for Imax: PIN8 Y150A.

In assay [2] the target is T2, PIN8. Briefly: Xenopus oocyte efflux assay, PIN8. As to conditions: PIN8 in oocytes, NPA-sensitive, internal concentration 1 µM. In kind it is cell-based. A digest of the protocol: (§1)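 Xenopus oocytes received 150 ng PIN8 or PIN3 cRNA; PIN3 was given with or without 75 ng PID kinase cRNA. [3H]-IAA or [3H]-2,4-D was injected to an internal 1 µM, ± 10 μM NPA internally. Residual radioactivity per oocyte was counted by scintillation over a time course (10 oocytes per point) and set against the initial 100%. %/min rates came from linear regression; each replicate used a different female.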

The next assay deals with A. thaliana PIN3. Briefly: Xenopus oocyte efflux assay, PIN3 with PID kinase. The assay is classed as cell-based, Arabidopsis thaliana. As to conditions: PIN3 with PID kinase in oocytes, NPA-sensitive, internal concentration 1 µM. The gist of the method:
as §1

Assay [3] concerns A. thaliana stem segments (wild type and pin1 mutants). Put plainly: Arabidopsis stem segment transport assay. More on the design: species or system Arabidopsis thaliana. The gist of the method: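 Stem sections (2 cm) were cut above the rosette of 5-week-old Col-0 or pin1 plants. They were inverted into buffer (500 pM IAA, 1% sucrose, 5 mM MES pH 5.5) ± 100 μM NPA for 2 h. They were then moved to buffer with 417 nM [3H]-IAA or [3H]-2,4-D ± NPA for 2 h. Three 5 mm segments were dissected and counted by liquid scintillation.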

The target in the next assay is T4, PIN8 N117A (Arabidopsis thaliana, UniProt Q9LFP6, N117A).
T4 sequence (Q9LFP6 1-367 N117A): T1 sequence (Q9LFP6 1-367 S266A) with N117A, A266S
Briefly: SSM electrophysiology peak current response, PIN8 N117A proteoliposomes. The assay is classed as biochemical. The following applies: 100 μM or 2 mM substrate, relative to WT. A digest of the protocol: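 The N117A point mutant of PIN8 was made by site-directed mutagenesis. It was reconstituted in proteoliposomes in Ca2+-free Ringer pH 7.4 and immobilised on SSM sensors. Peak currents were recorded after a single solution exchange to 100 μM or 2 mM substrate and expressed relative to wild type. Mean ± s.e.m., n = 3 sensors; one-way ANOVA.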

Assay [4] has as its target T2, PIN8. Put plainly: KD of substrate binding by competition with NPA binding current. As to conditions: KD relative to IAA. The gist of the method: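 Purified PIN8 (LMNG) was reconstituted at LPR 10 into soy polar lipid/POPC liposomes in Ca2+-free Ringer pH 7.4 and adsorbed on SSM sensors. Current from 100 µM NPA was recorded with test compound at 0–1000 µM in both activating and non-activating solutions (3 s single exchange). KD was taken as the half-maximal point of a one-site fit of peak current inhibition. n = 3 sensors, 3 technical replicates each.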

Broadly, the EC50 is the concentration at which the effect is half-maximal. One may read the Kd as the equilibrium constant for the complex coming apart. `O=C(O)Cc1c[nH]c2ccccc12` [IAA, indole-3-acetic acid]: the figures for the concentration giving a half-maximal response (EC50) on PIN8 S266A and on PIN8 Y150A were 578 ± 183 µM and 1210 ± 298 µM, respectively. In addition, the Imax came out at 4 ± 0.6 nA on PIN8 S266A and 4 ± 0.3 nA at PIN8 Y150A. Besides, the Kd on PIN8 [1] was 40 ± 15 µM.

Consider `O=C(O)COc1ccc(Cl)cc1Cl` [2,4-D, 2,4-dichlorophenoxyacetic acid], for which the “2,4-D export transport rate relative to that determined for IAA” value at PIN8 [2] was “about half”. Besides, the “2,4-D export rate relative to the IAA transport rate” value in the assay on A. thaliana PIN3 is “about half”. Further, in assay [3] (pin1 mutant stem segments), the “transport in pin1 mutants” value is given as “completely abolished”. Moreover, in assay [3] (wildtype plants, stem segments), the “transport lower than IAA transport” value is given as “about 20 fold”. The “current response with N117A mutation” value on PIN8 N117A is on record as “abolishes the current response”. On PIN8 S266A, this compound showed an EC50 of 774 ± 70 µM and an Imax of 12 ± 0.7 nA. At PIN8 Y150A, this compound showed an EC50 of 684 ± 256 µM and an Imax of 5 ± 1 nA.

With `O=C(O)COc1ccc(Cl)cc1` [4-CPA, 4-chlorophenoxyacetic acid], the “current response with N117A mutation” value at PIN8 N117A is “abolishes the current response”. In addition, at PIN8 S266A, the concentration giving a half-maximal response (EC50) was determined as 2100 ± 290 µM and the Imax stood at 7 ± 2 nA. The “affinity lower compared to IAA” value at PIN8 [4] was ~ 8 fold. At PIN8 Y150A, this compound displayed an EC50 of 2620 ± 263 µM and an Imax of 5 ± 0.4 nA.
